From ChEMBL document CHEMBL1154186, “Synthesis, kinase inhibitory potencies, and in vitro antiproliferative evaluation of new Pim kinase inhibitors” (J Med Chem, 2009) come the findings set out here.

Experiment [1] in a line: Inhibition of CK2 assessed as residual enzyme activity at 10 uM relative to untreated control. The gist of the method:
(§1)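 Radiometric filter-binding assay at 21 °C for 30 min. Mix: 50 mM Tris/HCl pH 7.5, 0.1 mM EGTA, 0.1% 2-mercaptoethanol, 10 mM Mg acetate and [γ-33P]ATP (800 cpm/pmol) at 5 µM. Stopped with orthophosphoric acid and spotted on P81. Compound at 10 µM; activity given as % remaining versus no-inhibitor control, duplicates. Kinases human full-length unless noted.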

In experiment [2] the target is Calcium/calmodulin-dependent protein kinase kinase 2 (Homo sapiens) (UniProt Q96RR4). In words: Inhibition of CAMKKbeta assessed as residual enzyme activity at 10 uM relative to untreated control.
The target of experiment [3] is T1, Aurora kinase C (Homo sapiens) (UniProt Q9UQB9).
T1 sequence (whole entry): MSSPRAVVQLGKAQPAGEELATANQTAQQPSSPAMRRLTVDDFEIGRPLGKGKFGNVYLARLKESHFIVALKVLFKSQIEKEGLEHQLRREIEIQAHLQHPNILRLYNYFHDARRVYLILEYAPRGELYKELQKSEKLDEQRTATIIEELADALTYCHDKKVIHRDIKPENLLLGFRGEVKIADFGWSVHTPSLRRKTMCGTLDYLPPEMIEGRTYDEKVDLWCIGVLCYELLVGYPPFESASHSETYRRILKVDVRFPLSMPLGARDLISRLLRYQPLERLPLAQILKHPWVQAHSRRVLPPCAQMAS
In words: Inhibition of AURORA C assessed as residual enzyme activity at 10 uM relative to untreated control. A digest of the protocol:
as §1

Experiment [4] deals with Mitogen-activated protein kinase 3 (Homo sapiens) (UniProt P27361). In words: Inhibition of ERK1 assessed as residual enzyme activity at 10 uM relative to untreated control. The gist of the method: as §1
The target in experiment [5] is T2, Serine/threonine-protein kinase Sgk1 (Homo sapiens) (UniProt O00141).
T2 sequence (whole entry): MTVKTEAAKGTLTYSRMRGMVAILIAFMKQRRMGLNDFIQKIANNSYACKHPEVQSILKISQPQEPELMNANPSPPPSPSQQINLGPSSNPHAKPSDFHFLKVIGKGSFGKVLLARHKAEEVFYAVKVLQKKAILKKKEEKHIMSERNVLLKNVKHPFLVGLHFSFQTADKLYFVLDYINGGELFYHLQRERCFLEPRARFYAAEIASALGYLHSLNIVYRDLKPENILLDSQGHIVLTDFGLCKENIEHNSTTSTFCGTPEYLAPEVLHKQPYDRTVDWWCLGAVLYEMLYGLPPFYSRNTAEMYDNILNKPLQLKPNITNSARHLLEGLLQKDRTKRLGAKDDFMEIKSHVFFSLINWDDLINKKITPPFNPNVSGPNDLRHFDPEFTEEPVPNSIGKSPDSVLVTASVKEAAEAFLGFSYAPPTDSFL
In words: Inhibition of SGK1 assessed as residual enzyme activity at 10 uM relative to untreated control. The gist of the method:
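Buffer Tris/HCl pH 7.5, EGTA and 2-mercaptoethanol. 30 min at 21 °C, compound at 10 µM. P81 filter read-out. Residual activity versus control, duplicates.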

For experiment [6], the target named is Serine/threonine-protein kinase N2 (Homo sapiens) (UniProt Q16513). In words: Inhibition of PRK2 assessed as residual enzyme activity at 10 uM relative to untreated control. A digest of the protocol: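 Tris/HCl pH 7.5, EGTA, 2-mercaptoethanol buffer, 30 min, 21 °C, compound at 10 µM. Radioactive phosphate measured on P81 filters. Residual activity as % of uninhibited incubations, duplicates.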

Experiment [7] addresses Serine/threonine-protein kinase PAK 6 (Homo sapiens) (UniProt Q9NQU5). In words: Inhibition of PAK6 assessed as residual enzyme activity at 10 uM relative to untreated control. The gist of the method:
(§2)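 Kinases of human origin, except CK1δ, which is rat. Run in 50 mM Tris/HCl pH 7.5, 0.1 mM EGTA, 0.1% 2-mercaptoethanol and 10 mM Mg acetate, with [γ-33P]ATP at 20 µM, 30 min at 21 °C. Acid-stopped and captured on P81 filters. Compound tested at 10 µM; residual % of uninhibited control, duplicate determinations.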

Experiment [8] addresses T3, 3-phosphoinositide-dependent protein kinase 1 (Homo sapiens) (UniProt O15530).
T3 sequence (whole entry): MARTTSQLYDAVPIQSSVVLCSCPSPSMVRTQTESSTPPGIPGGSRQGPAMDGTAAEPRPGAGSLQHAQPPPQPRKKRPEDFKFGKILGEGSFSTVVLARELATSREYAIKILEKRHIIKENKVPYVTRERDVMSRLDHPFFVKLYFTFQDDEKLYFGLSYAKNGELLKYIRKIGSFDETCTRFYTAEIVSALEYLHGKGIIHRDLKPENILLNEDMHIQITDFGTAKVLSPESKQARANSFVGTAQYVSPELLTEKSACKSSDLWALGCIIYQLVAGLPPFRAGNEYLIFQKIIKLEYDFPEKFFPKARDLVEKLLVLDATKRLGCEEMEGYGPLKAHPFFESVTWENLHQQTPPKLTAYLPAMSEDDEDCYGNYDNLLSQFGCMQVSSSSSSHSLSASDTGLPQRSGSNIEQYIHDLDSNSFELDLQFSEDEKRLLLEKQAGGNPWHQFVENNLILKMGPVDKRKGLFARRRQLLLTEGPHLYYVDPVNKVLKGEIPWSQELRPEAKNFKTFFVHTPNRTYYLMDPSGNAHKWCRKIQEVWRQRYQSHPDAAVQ
In words: Inhibition of PDK1 assessed as residual enzyme activity at 10 uM relative to untreated control. The gist of the method: as §2

Experiment [9] has as its target T4, Mitogen-activated protein kinase 13 (Homo sapiens) (UniProt O15264).
T4 sequence (whole entry): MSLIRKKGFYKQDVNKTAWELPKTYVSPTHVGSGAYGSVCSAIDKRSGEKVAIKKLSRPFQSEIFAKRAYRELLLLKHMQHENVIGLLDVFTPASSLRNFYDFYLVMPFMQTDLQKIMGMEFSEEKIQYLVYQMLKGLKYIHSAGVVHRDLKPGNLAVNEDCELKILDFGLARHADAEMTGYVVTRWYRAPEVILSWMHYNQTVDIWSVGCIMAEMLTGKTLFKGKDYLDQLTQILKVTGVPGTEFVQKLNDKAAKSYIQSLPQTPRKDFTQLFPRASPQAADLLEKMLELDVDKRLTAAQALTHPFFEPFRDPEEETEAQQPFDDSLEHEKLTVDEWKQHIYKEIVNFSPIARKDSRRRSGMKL
Kind of experiment: Inhibition of p38delta assessed as residual enzyme activity at 10 uM relative to untreated control. A digest of the protocol:
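p38γ and p38δ MAPK run at 5 µM [γ-33P]ATP, and p38α at 50 µM, each with 10 mM Mg acetate. Buffer 50 mM Tris/HCl pH 7.5, 0.1 mM EGTA, 0.1% 2-mercaptoethanol. 10 µM compound, 30 min at 21 °C. P81 filter capture. Residual activity relative to control, duplicates.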

The target of experiment [10] is Serine/threonine-protein kinase pim-2 (Homo sapiens) (UniProt Q9P1W9). In words: Inhibition of Pim-2 assessed as residual enzyme activity at 10 uM relative to untreated control.

Each structure is given as a SMILES string.

Chain of Serine/threonine-protein kinase PAK 6 (Homo sapiens) (Q9NQU5 whole entry, looked up): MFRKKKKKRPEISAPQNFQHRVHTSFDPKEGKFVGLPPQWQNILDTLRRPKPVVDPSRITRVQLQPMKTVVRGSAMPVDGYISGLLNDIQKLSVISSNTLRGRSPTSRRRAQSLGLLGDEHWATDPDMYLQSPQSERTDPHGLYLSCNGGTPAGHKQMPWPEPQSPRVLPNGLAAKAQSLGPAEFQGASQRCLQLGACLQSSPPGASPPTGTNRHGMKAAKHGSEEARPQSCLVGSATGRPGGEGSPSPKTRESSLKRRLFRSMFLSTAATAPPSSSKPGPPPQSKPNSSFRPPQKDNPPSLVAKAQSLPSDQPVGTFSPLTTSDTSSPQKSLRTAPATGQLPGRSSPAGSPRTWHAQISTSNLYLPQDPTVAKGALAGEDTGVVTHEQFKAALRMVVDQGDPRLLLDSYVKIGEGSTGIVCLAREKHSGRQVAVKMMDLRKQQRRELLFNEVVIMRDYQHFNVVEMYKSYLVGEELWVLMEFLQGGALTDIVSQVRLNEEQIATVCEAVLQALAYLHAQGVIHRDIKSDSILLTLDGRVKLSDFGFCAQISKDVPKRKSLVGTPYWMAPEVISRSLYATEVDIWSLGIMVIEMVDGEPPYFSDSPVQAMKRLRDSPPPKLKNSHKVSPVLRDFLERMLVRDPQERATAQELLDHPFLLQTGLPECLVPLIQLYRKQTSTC
Chain of Mitogen-activated protein kinase 3 (Homo sapiens) (P27361 whole entry): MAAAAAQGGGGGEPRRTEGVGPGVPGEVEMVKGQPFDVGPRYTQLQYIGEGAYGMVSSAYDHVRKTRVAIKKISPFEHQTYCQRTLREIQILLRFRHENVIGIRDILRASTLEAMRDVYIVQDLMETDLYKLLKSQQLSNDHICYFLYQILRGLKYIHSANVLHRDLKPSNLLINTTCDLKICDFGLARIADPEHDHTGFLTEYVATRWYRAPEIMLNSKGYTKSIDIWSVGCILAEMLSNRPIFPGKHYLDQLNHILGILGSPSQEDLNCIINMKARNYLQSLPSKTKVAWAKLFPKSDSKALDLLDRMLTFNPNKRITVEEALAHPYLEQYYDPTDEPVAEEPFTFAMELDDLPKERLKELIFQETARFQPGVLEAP
Chain of Serine/threonine-protein kinase pim-2 (Homo sapiens) (Q9P1W9 whole entry, looked up): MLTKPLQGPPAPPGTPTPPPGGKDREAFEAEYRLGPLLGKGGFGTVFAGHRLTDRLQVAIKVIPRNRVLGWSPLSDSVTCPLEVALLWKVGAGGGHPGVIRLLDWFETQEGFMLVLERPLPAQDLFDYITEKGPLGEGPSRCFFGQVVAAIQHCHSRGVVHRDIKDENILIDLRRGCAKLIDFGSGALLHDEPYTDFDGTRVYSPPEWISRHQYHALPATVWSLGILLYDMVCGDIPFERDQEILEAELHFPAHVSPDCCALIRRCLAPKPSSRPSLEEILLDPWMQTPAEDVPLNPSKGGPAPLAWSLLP
Chain of Serine/threonine-protein kinase N2 (Homo sapiens) (Q16513 whole entry, looked up): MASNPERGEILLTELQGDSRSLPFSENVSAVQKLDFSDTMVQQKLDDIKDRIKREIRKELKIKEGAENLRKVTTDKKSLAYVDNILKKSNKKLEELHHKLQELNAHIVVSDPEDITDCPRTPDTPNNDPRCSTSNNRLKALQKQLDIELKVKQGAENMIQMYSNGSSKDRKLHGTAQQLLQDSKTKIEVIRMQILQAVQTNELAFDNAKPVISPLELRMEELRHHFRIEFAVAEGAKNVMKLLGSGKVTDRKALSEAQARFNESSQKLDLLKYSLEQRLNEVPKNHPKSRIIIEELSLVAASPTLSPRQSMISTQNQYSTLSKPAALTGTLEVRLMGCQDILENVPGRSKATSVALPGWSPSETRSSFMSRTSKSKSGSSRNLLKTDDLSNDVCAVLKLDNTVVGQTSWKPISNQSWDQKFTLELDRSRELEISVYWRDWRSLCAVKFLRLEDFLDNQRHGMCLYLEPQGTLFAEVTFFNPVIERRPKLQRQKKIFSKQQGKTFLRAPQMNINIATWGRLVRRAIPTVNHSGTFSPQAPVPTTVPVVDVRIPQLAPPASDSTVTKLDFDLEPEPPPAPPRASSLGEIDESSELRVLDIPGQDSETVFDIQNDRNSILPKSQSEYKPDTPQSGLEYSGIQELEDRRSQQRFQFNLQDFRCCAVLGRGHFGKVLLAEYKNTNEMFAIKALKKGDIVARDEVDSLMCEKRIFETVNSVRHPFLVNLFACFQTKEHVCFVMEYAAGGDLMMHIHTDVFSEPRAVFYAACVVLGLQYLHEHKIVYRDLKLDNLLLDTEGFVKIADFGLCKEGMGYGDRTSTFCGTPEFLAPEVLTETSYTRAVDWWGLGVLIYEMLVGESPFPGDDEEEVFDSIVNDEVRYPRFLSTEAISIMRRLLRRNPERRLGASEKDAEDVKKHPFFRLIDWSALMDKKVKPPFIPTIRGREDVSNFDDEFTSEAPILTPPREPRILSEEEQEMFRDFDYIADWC
Chain of Calcium/calmodulin-dependent protein kinase kinase 2 (Homo sapiens) (Q96RR4 2-588 limits assumed): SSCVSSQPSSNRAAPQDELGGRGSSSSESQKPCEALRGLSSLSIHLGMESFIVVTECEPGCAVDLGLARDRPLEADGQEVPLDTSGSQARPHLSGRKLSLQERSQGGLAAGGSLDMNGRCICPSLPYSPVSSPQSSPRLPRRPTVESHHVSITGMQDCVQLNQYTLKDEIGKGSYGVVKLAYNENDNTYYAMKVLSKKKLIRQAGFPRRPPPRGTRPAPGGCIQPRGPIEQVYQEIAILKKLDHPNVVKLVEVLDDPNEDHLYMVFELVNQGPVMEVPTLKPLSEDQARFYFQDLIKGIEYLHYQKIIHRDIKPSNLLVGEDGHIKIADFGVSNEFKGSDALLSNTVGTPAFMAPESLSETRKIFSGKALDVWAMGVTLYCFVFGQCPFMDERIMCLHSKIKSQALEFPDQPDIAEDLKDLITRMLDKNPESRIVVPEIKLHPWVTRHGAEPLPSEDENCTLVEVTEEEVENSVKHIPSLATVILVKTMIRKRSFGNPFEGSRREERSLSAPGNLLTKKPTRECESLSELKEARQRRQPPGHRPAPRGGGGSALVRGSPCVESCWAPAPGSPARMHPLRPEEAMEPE

Take `O=Cc1c[nH]c2c1ccc1c3ccccc3[nH]c12`: the Activity was 62% in [1]; 56% in [2]; 79% in [3]; 87% in [4]; 64% in experiment [5]; 31% in experiment [6]. In addition, in experiment [7], the Activity amounted to 94%.

On to `c1ccc2c(c1)[nH]c1c3cc[nH]c3ccc21`, for which the Activity is 96% in experiment [1]; 82% in experiment [8]; 87% in [2]; 99% in experiment [3]; 89% in experiment [9]; 97% in [4]. Moreover, the Activity in experiment [10] was 77%; in experiment [5], 102%; in experiment [6] it was 84%; in [7], 91%.

As for `O=Cc1c[nH]c2ccc3c4ccccc4[nH]c3c12`, the Activity in experiment [1] came to 98%; in experiment [8], 85%; in [2], 102%; in [3], 104%; in [9], 83%; in experiment [4], 95%. The Activity in experiment [10] stood at 102%; in [5] it was 105%; in [6] it was 101%; in [7] it was 99%.

For `c1ccc2c(c1)[nH]c1c2ccc2cc[nH]c21`, the Activity is 91% in experiment [1]; 86% in [8]; 93% in experiment [2]; 85% in [3]; 78% in experiment [9]; 108% in experiment [4]. Also, the Activity in [10] stood at 62%; in experiment [5] it was 82%; in experiment [6], 95%; in experiment [7], 92%.
